Compound activity deposited in PubChem BioAssay by The Scripps Research Institute Molecular Screening Center.
HTRA1 inhibitor: blocks human HTRA1 serine peptidase | Q92743 | recombinant HTRA1, FP-rhodamine activity-based probe, fluorescence polarization | inhibition, % at 5.96 µM | actives 0.5% (n = 340,000) | AID 504803; in the data active means inhibition above about 36%;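 further: 0% = enzyme with DMSO and 100% = wells lacking enzyme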
rCAG RNA binder: r(CAG) repeat RNA binding; TO-PRO-1 dye displacement fluorescence; inhibition, % at 3 µM; actives 1.3% (n = 370,000); AID 651821;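 active means inhibition above the plate cutoff, the mean of all test compounds on that plate plus 3 SD, cut at about 35% in these data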;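 further: 0% = DMSO alone and 100% = 100 µM mitoxantrone as full dye displacement; higher means more dye released from RNA so lower well fluorescence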
TCR-CD3 inh: inhibitors of human TCR-CD3 interaction | TAMRA-labeled TCR probe fluorescence, biochemical | inhibition, % at 9.4 µM | AID 651800 | actives 0.37% (n = 360,000); in the data active means inhibition above about 19%;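 further: recombinant mutant TCR 2C K166C tagged with TAMRA read by polarization; 0% = receptor in buffer alone and 100% = receptor with positive control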
mABHD4 FP: inhibitors of mouse ABHD4 | Q8VD66 | purified mABHD4, FP-Rh probe fluorescence polarization | inhibition, % at 8.92 µM | actives 0.54% (n = 370,000);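 active means inhibition exceeding the mean over every tested compound plus 3 SD, cut at about 30% in these data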;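 further: 0% = plate median of compound wells and 100% = S159A mutant with DMSO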
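assay system = mABHD4 protein | compound dosing = single nominal dose of 8.92 µM, 0.89% DMSO final | read-out basis = percent inhibition of probe binding, normalized to plate controls | schedule = Enzyme–compound pre-incubation 45 min, then probe 60 min, both 25 °C | detection = fluorescence polarization, excitation 525 nm, emission 598 nm, BODIPY TMR filters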
SIAE inh: blocks human sialic acid acetylesterase | Q9HAT2 | SIAE FP-Rh probe binding, fluorescence polarization | inhibition, % at 9.66 µM | actives 0.69% (n = 370,000) | AID 1053197;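 active means inhibition above a cutoff: mean of compounds within the control limits plus 3 SD of those, cut at about 17% in these data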;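 further: 0% = plate median of compound wells and 100% = probe without SIAE protein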
Target sequence (Q9HAT2 whole entry, looked up): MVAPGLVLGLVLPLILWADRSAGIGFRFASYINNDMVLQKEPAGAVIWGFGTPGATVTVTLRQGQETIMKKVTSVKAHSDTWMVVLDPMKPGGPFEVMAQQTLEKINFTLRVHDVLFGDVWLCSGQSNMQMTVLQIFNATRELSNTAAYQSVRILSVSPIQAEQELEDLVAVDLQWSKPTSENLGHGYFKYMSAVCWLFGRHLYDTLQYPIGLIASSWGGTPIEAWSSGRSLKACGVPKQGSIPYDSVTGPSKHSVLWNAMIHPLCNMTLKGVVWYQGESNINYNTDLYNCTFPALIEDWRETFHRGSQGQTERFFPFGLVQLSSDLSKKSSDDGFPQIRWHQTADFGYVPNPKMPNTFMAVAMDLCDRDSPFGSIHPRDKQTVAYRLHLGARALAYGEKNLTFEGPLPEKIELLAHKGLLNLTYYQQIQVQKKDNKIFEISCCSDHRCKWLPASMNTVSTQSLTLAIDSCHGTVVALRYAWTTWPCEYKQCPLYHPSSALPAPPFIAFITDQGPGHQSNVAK
rCAG bind conf: r(CAG) RNA repeat binding, confirmation. shares compounds with rCAG RNA binder. TO-PRO-1 dye displacement fluorescence. inhibition, % at 3 µM. actives 70% (n = 4,300);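 active means inhibition above a per-plate cutoff, the mean inhibition of sample wells plus 3 SD, cut at about 35% in these data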;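 further: loss of TO-PRO-1 fluorescence as compound displaces dye from 1x1 AA loop RNA; 0% = DMSO only wells and 100% = 100 µM mitoxantrone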
DNA CAG counter: DNA CAG dye complex inhibition counter-screen | shares compounds with rCAG RNA binder | d(CAG) DNA oligo TO-PRO-1 dye displacement, fluorescence | inhibition, % at 3 µM | actives 94% (n = 4,300) | AID 652068;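 active means inhibition above its plate's cutoff, the mean test-well inhibition plus 3 SD, cut at about 4.8% in these data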;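 further: 0% = DNA dye mix with DMSO and 100% = 100 µM mitoxantrone; hits displace the dye from DNA and so lower well fluorescence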
dCAG dye DR: counter-screen for rCAG binders: inhibitors of DNA CAG TO-PRO-1 complex. shares compounds with rCAG RNA binder. DNA CAG/GTC duplex TO-PRO-1 dye displacement fluorescence. IC50, µM. actives 20% (n = 250). AID 686960; in the data active means IC50 below about 10 µM
Numbers without * were called inactive; i = inactive; · = no result given. An excerpt weighted towards active compounds, which were near 2.5% of everything screened.

SMILES	HTRA1 inhibitor	rCAG RNA binder	TCR-CD3 inh	mABHD4 FP	SIAE inh	rCAG bind conf	DNA CAG counter	others
CC1(C(=O)NS(=O)(=O)c2ccc(Cl)s2)CCN1C(=O)C1(c2ccc(Cl)cc2)CC1 (stereo unspecified)	·	53.5*	-8.6	-0.8	1.0	48.8*	13.7*
CCC(NC(=O)c1ccccc1NC(=O)c1ccc(C)cc1)C(=O)O (stereo unspecified)	1.2	6.3	6.0	2.5	-2.4	·	·
CCCCOc1cccc(C(=O)Nc2ccc(S(=O)(=O)Nc3nnc(CC)s3)cc2)c1	-64.3	79.8*	-2.3	-45.0	-13.4	73.2*	37.1*
CCOc1ncccc1C(=O)N1CCN(S(=O)(=O)c2ccccc2)CC1	-2.0	-2.9	0.2	-1.7	-0.7	·	·
CSc1nnc(NC(=O)c2ccc3c(c2)OCO3)s1	-3.0	-2.0	13.7	5.5	0.9	·	·
Cc1ccc(-c2ccccc2)n1-c1cccc(C(=O)O)c1	-0.8	14.7	-7.6	14.3	5.2	·	·
CC(C)c1ccc(NC(=O)Cn2nnc(C(=O)NCc3ccc4c(c3)OCO4)c2N)cc1	-7.6	4.5	6.7	2.6	-18.8	·	·
Cc1cc(C)c2cc(C#N)c(NCCCN)nc2c1	·	12.1	2.1	0.9	2.2	·	·
Cc1ccc(S(=O)(=O)Oc2ccccc2/C=N/Nc2ccc(C(=O)O)cc2)cc1	1.4	50.1*	7.5	10.6	4.8	29.4	6.1*
CCc1nnc(NS(=O)(=O)c2ccc(NC(=O)c3ccc([N+](=O)[O-])s3)cc2)s1	-4.0	60.7*	6.5	24.5	-2.1	48.4*	15.2*
Cc1nc(N2CCN(c3ccccn3)CC2)c2c(C)c(C(=O)Nc3c(F)cc(F)cc3Br)sc2n1	-36.4	8.3	-1.2	-11.4	-7.2	·	·
O=C(O)c1ccccc1-c1ccccc1C(=O)Nc1ccc2c(c1)C(=O)c1ccccc1-2	-25.0	59.5*	7.1	-17.2	-20.2	67.8*	26.1*
COc1cc(CN2c3ccccc3C(=O)CS2(=O)=O)cc(OC)c1	-25.4	47.0*	1.5	-23.7	-0.9	15.2	8.5*
NC(c1ccccc1)c1csc(NC(=O)Nc2ccc(OC(F)(F)F)cc2)n1 (stereo unspecified)	·	40.8*	-2.8	-21.1	-18.4	35.0*	12.9*
O=S(=O)(Nc1cccc2[nH]ncc12)c1cccs1	-0.1	4.2	1.9	3.2	6.9	·	·
O=C(O)COc1ccccc1-c1nc(-c2ccccc2)c(-c2ccccc2)[nH]1	-16.4	62.6*	-0.6	10.1	3.1	50.9*	13.1*
O=C(Nc1cccc(S(=O)(=O)Nc2ccc(Cl)cc2)c1)c1cc2c(s1)CCCC2	-91.9	43.0*	15.4	-140.1	-134.9	29.2	16.8*
COc1ccc(Cc2nnc(NC(=O)C3CCN(C(=O)c4ccco4)CC3)s2)cc1	2.9	3.8	0.3	3.6	6.7	·	·
CCCn1c(NC(=O)c2ccccc2)nc(Cc2ccccc2)c1-c1ccc(OC)cc1	·	5.5	·	8.0	-0.8	·	·
O=C1/C(=C\c2ccc(-c3ccccc3Cl)o2)SC(=S)N1CC1CCCO1 (stereo unspecified)	0.1	4.9	-2.9	-1.0	4.0	·	·
COc1ccnc2c1c(=O)n(Cc1ccc(F)cc1)c(=O)n2C	-1.7	0.5	-3.2	13.8	-6.0	·	·
CCOC(=O)Cc1csc(NC(=O)CSc2nc(-c3ccccc3)c(C#N)c(=O)[nH]2)n1	-4.8	64.0*	3.1	-8.8	-4.5	56.8*	20.1*
O=C(NCC(c1cccs1)N1CCOCC1)c1ccccc1NS(=O)(=O)c1ccc(Br)cc1 (stereo unspecified)	8.5	49.0*	5.2	-0.2	4.4	46.5*	14.7*
Cc1oc2c(CN3CCCC3)c(O)ccc2c(=O)c1-c1ccc(Br)cc1	-5.0	0.0	-1.5	6.7	-3.2	·	·
Cc1ccc(-n2c(SCC(=O)Nc3ccc4c5c(cccc35)CC4)nc(O)c(C)c2=O)cc1	2.7	51.2*	-1.7	-0.5	-0.5	33.6	11.3*
SMILES	HTRA1 inhibitor	rCAG RNA binder	TCR-CD3 inh	mABHD4 FP	SIAE inh	rCAG bind conf	DNA CAG counter	others
CCOc1ccc(S(=O)(=O)Nc2ccccc2C(=O)Nc2ccccc2N2CCOCC2)cc1	-8.6	11.3	1.7	1.3	0.5	·	·
CC1CCc2c(sc(NC(=O)COC(=O)c3ccc(NC(=O)CC#N)cc3)c2C#N)C1 (stereo unspecified)	-43.4	39.4*	-3.7	-52.2	-25.0	37.0*	17.7*
Cc1c(Br)c(=O)oc2c(Br)c(O)ccc12	0.8	-1.8	2.0	1.7	-4.1	·	·
CC1(C(=O)NS(=O)(=O)c2cccc(Cl)c2)CCN1C(=O)C1(c2ccc(Cl)cc2)CC1 (stereo unspecified)	·	43.1*	-2.5	2.3	0.2	44.8*	9.8*
CC(/C=C1\SC(=S)N(CCC(=O)Nc2cccc(C(=O)O)c2)C1=O)=C\c1ccccc1	-191.2	37.0*	2.8	-22.9	-4.1	88.1*	62.2*
COc1ccc(CN2c3ccccc3C(=O)CS2(=O)=O)cc1OC	·	35.5*	-3.1	-21.3	-4.7	12.7	6.5*
Cc1nn(-c2ccccc2)c(Cl)c1C1C(C#N)=C(N)Oc2c1c(C)nn2-c1ccccc1 (stereo unspecified)	5.1	6.4	-4.2	12.1	-2.6	·	·
COc1ccccc1OCC(=O)Nc1cc(NC(=O)COc2ccccc2OC)cc(C(=O)O)c1	-9.4	45.6*	6.1	-6.1	8.2	11.1	1.8
CCC(C(=O)O)N1C(=O)/C(=C/C(C)=C/c2ccccc2)SC1=S (stereo unspecified)	-23.9	60.7*	-3.3	-7.8	0.0	76.5*	31.4*	dCAG dye DR=i
Cc1cc(C)n(C(=O)c2ccc(C)c(S(=O)(=O)N3CCCCC3)c2)n1	0.8	0.8	7.0	-1.7	4.5	·	·
C=C(C)C(=O)Nc1cccc(C2=NOC3(C2)C[C@H](C(N)=O)N(C(=O)CC)C3)c1 (stereo partly specified)	1.5	·	·	·	·	·	·
COC(=O)[C@@]12C[C@@H](CC(=O)NCc3ccc(OC)c(OC)c3)C(=O)N(Cc3ccco3)C1=CCC(C)(C)C2	·	-1.5	-7.0	-0.6	-1.1	·	·
Cc1ccc(NC(=S)N2CCN(Cc3ccccc3)CC2)cc1	-0.3	-2.9	1.7	5.3	1.5	·	·
Cc1ccc(S(=O)(=O)NN=Cc2c(O)ccc3ccccc23)cc1	0.7	41.5*	-4.3	10.8	12.1	46.2*	15.4*
O=C(NCC(c1cccs1)N1CCOCC1)c1ccccc1NS(=O)(=O)c1cccc([N+](=O)[O-])c1 (stereo unspecified)	1.1	48.1*	1.1	5.3	3.3	39.6*	11.0*
O=C(O)c1cccc(NS(=O)(=O)c2ccc(C3CCCCC3)cc2)c1	-17.7	·	·	·	·	·	·
O=C(O)c1ccc(-n2cccc2/C=C2/NC(=O)N(c3cccc(Cl)c3)C2=O)cc1	-22.0	38.5*	12.3	-5.4	-1.8	30.6	8.8*
COc1cccc(N=Nc2c(N)[nH]n3c(=O)cc(-c4ccccc4)nc23)c1	7.7	12.9	-7.0	14.1	-4.9	·	·
